Data on 37 sequences can be found in the array DNA melting data of Ke et al. (doi:10.1101/2024.01.08.574731).

The nature of data set [1]: folding enthalpy; higher = less favourable; fluorescence melt of hairpins on a sequencing array, two-state fit. Conditions: sodium 0.088 M. The method in brief:
(§1)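 Library hairpins on a sequenced MiSeq flow cell carried annealed Cy3 and quencher oligos, and their Cy3 fluorescence was imaged in 50 mM Na-HEPES pH 8.0 with 25 mM NaCl, in 2.5 °C steps up to 60 °C. Signals were normalised to Cy3 before quenching and to control constructs. Melting temperature and folding enthalpy were obtained from bootstrapped two-state fits, combined by inverse-variance weighting across four replicates, and the fitted temperatures were then raised by 9.35 °C to match UV melts.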

The nature of data set [2]: melting temperature; fluorescence melt of hairpins on a sequencing array, two-state fit, raised by 9.35 °C to match UV melts. Conditions: sodium 0.088 M. The procedure, abridged:
as §1

As for GAACTCGGAAACGAATTC (((.(((....))).))), the folding enthalpy in data set [1] was -27.5 kcal/mol. Further, the Tm in data set [2] amounted to 31.7 °C.

For the sequence GCCCCTGGAAACAAGGGC ((((.((....)).)))), the folding enthalpy in data set [1] is -28.8 kcal/mol. The Tm in data set [2] was 46.1 °C.

On to GCGATAAATCGC ((((....)))), for which, in data set [1], the folding enthalpy is -19.3 kcal/mol. Besides, in data set [2], the Tm was determined as 49.8 °C.

Regarding GGTTGCCGAAAGGCACC (((.(((....)))))), in data set [1], the folding enthalpy is -14.5 kcal/mol. Also, the Tm in data set [2] amounted to 59 °C.

GCCGTTCGAAAGAAGGGC (((.(((....))).))): the folding enthalpy in data set [1] was -44 kcal/mol. Moreover, the Tm in data set [2] was determined as 60.2 °C.

For the sequence GGCCTACGAAAGTAGCC (((.(((....)))))), the folding enthalpy in data set [1] is -22.4 kcal/mol. In addition, the Tm in data set [2] worked out at 53.6 °C.

Regarding GCTCGAGGAAACTTGAGC ((((.((....)).)))), in data set [1], the folding enthalpy was -37.8 kcal/mol. Besides, in data set [2], the Tm turned out to be 50.8 °C.

Take GCATTTCGAAAGAATTGC (((.(((....))).))): in data set [1], the folding enthalpy was -33.7 kcal/mol. In data set [2], the Tm came out at 47.1 °C.

Take GATCCTCTCAAGGATC ((((((....)))))): in data set [1], the folding enthalpy was -39.9 kcal/mol. In addition, the Tm in data set [2] was 53.2 °C.

On to GCGTCGCTACGC ((((....)))), for which the folding enthalpy in data set [1] was -13.7 kcal/mol. The Tm in data set [2] stood at 55.2 °C.

With GTACCAGAAATGGTAC ((((((....)))))), in data set [1], the folding enthalpy is -33.1 kcal/mol. Further, in data set [2], the Tm came to 53.2 °C.

Take GCAGTTCCGAAAGGATGC (((..(((....)))))): in data set [1], the folding enthalpy is -17.8 kcal/mol. The Tm in data set [2] came to 36.7 °C.

Consider CGTCCGGAAACGGCACG ((((((....))).))), for which, in data set [1], the folding enthalpy is -22.5 kcal/mol. In data set [2], the Tm amounted to 47.6 °C.

Turning to GATTGCGAAAGCACAATC ((((((....)))..))), the folding enthalpy in data set [1] is -10.8 kcal/mol. Also, the Tm in data set [2] was determined as 32.7 °C.

In the case of GATGGAGCGAAAGCTATC (((..(((....)))))), the folding enthalpy in data set [1] was -10.5 kcal/mol. The Tm in data set [2] turned out to be 30.2 °C.

Regarding GCTGACGAAAGTCTAGC ((((((....))).))), the folding enthalpy in data set [1] is -22.1 kcal/mol. Further, the Tm in data set [2] was 51.9 °C.

With GATCGCGTGGCGATC ((((((...)))))), the folding enthalpy in data set [1] is -32.6 kcal/mol. Moreover, the Tm in data set [2] stood at 69 °C.

Take GACTGCGGAAACACAGTC (((((.(....).))))): in data set [1], the folding enthalpy is -26.8 kcal/mol. The Tm in data set [2] was determined as 47.4 °C.

For GAGCGCGAAAGCGGCCTC ((((((....)))..))), the folding enthalpy in data set [1] was -11.7 kcal/mol. The Tm in data set [2] came to 51.1 °C.

With GCACGGCGAAAGCTCTGC (((..((....))..))), the folding enthalpy in data set [1] is -21.1 kcal/mol. For the same sequence, in data set [2], the Tm was 37.4 °C.

As to GCTTATCGAAAGATAGC (((.(((....)))))), the folding enthalpy in data set [1] is -27.5 kcal/mol. In data set [2], the Tm came to 43.4 °C.

Regarding GAGCGGAAACGCTC (((((....))))), in data set [1], the folding enthalpy was -27.4 kcal/mol. Further, the Tm in data set [2] came to 69.1 °C.

GGAAGGGGAAACCCTTCC (((((((....))))))): in data set [1], the folding enthalpy is -35.1 kcal/mol. In addition, the Tm in data set [2] was 64.4 °C.

As to GCACACTCGAAAGAGTGC (((..(((....)))))), in data set [1], the folding enthalpy was -9.86 kcal/mol. Besides, the Tm in data set [2] was found to be 38 °C.

Take GCGGTCGAAAGACGCCGC ((((((....)))..))): the folding enthalpy in data set [1] was -19.9 kcal/mol. Also, the Tm in data set [2] came out at 56.4 °C.

For GCAATCGGAAACGATCAC (..((((....))))..), in data set [1], the folding enthalpy was -12 kcal/mol. In addition, in data set [2], the Tm is 25.1 °C.

As for ACAAGGAAACTTGT (((((....))))), the folding enthalpy in data set [1] is -12.6 kcal/mol. The Tm in data set [2] turned out to be 40.3 °C.

With GCACGTCGAAAGACCTGC (((.(((....))).))), the folding enthalpy in data set [1] is -28.1 kcal/mol. Moreover, the Tm in data set [2] came out at 45.2 °C.

On to GCATGCGAAAGCACATGC ((((((....)))..))), for which, in data set [1], the folding enthalpy was -19 kcal/mol. Further, the Tm in data set [2] is 51 °C.

As to GGGGTGAAAACCCC (((((....))))), the folding enthalpy in data set [1] is -21.1 kcal/mol. Moreover, the Tm in data set [2] was found to be 66.6 °C.

For the sequence GGAGGCGAAAGCCAATCC ((((((....)))..))), the folding enthalpy in data set [1] is -10.4 kcal/mol. The Tm in data set [2] was found to be 33.6 °C.

For GACAGTGGAAACACCGTC (((.(((....))).))), the folding enthalpy in data set [1] is -24.8 kcal/mol. In data set [2], the Tm worked out at 39.6 °C.

For the sequence GCATGCGAAAGCAATTGC ((((((....)))..))), in data set [1], the folding enthalpy is -19.5 kcal/mol. Moreover, in data set [2], the Tm turned out to be 44.1 °C.

Turning to GCCGTGCGAAAGCTAGGC (((..((....))..))), the folding enthalpy in data set [1] was -32 kcal/mol. The Tm in data set [2] was 66.9 °C.

GACCACGAAAGTGTGGTC ((((((....)))..))): the folding enthalpy in data set [1] is -41 kcal/mol. Further, in data set [2], the Tm turned out to be 55.2 °C.

As to GGAAGCGCGAAAGCGTCC (((..(((....)))))), the folding enthalpy in data set [1] was -9.67 kcal/mol. Further, in data set [2], the Tm came to 37.3 °C.

In the case of GAGTGAGGAAACTCATTC ((.((((....)))).)), in data set [1], the folding enthalpy was -23.5 kcal/mol. In addition, the Tm in data set [2] turned out to be 38.5 °C.
